Active and inactive are the calls of the source. The rule behind the calls is not given here.

This note sets out measurements from ChEMBL document CHEMBL5046283, “Design, Synthesis, and Biological Evaluation of the First Inhibitors of Oncogenic CHD1L” (J Med Chem, 2022).

Data set [1] is described as follows: Cytotoxicty against CRC042 patient-derived tumor organoids assessed as reduction in cell viability incubated for 72 hrs by CellTiter Glo assay. In kind it is functional. Conditions: Homo sapiens, Neoplasm. In a few lines: (§1)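 Patient cells washed with PBS, digested with TrypLE and passed through a 100 μm strainer. Seeded at 5,000 cells/well with 2% Matrigel and left 72 h to self-assemble as organoids, then dosed for 72 h. CellTiter Glo 3D added 1:1, 45 min at room temperature with shaking, luminescence read. Normalised to 0.5% DMSO; triplicate experiments, technical n = 3.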

Data set [2] in a line: Inhibition of recombinant catalytic CHD1L (unknown origin) preincubated for 10 mins followed by ATP addition measured after 1 hr by plate reader analysis. Details: species or system Homo sapiens. In a few lines:
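800 nM catalytic CHD1L and 200 nM mononucleosome preincubated with inhibitor for 10 min at 37 °C in 50 mM Tris pH 7.5, 50 mM NaCl, 5 mM MgCl2, 2 mM DTT, 5% glycerol. Reaction started with 10 μM ATP, 1 h at 37 °C. Phosphate sensor added (500 nM), fluorescence read at ex 430/em 450. No-enzyme background; normalised to DMSO; triplicate.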

Data set [3] can be described thus: Inhibition of CHD1L-mediated TCF transcription in human SW-620 M-phenotype cells incubated for 24 hrs by TOPflash luciferase reporter assay. In kind it is cell-based. As to conditions: SW-620, 24 h. Summed up:
(§2)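 M-Phenotype cells seeded at 20,000 (SW620) or 10,000 (HCT116) cells/well and transiently transfected with TOPflash for 72 h. Treated for 24 h. Luminescence read with One-Glo after PBS wash, normalised to total protein by BCA on a parallel plate.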

Data set [4] can be described thus: Inhibition of CHD1L-mediated TCF transcription in human HCT-116 M-phenotype cells incubated for 24 hrs by TOPflash luciferase reporter assay. Conditions: HCT-116, 24 h. In kind it is cell-based. In a few lines: as §2
Data set [5] concerns SW-620. The experiment in a line: Cytotoxicity against human SW-620 M-phenotype tumor organoid assessed as reduction in cell viability incubated for 72 hrs by CellTiter Glo assay. Conditions: SW-620, 72 h. Format: functional, cell-based. Summed up: (§3)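 Isolated M-Phenotype cells plated at 2,000 cells/well in ultra-low-attachment round-bottom wells, centrifuged to aggregate, then given 2% Matrigel final. Grown 72 h at 37 °C/5% CO2 to form organoids, then dosed for 72 h. CellTiter Glo 3D added 1:1, shaken 45 min at room temperature, luminescence read. Normalised to 0.5% DMSO vehicle; triplicate experiments, technical n = 3.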

Data set [6] relates to HCT-116. Put plainly: Cytotoxicity against human HCT-116 M-phenotype tumor organoid assessed as reduction in cell viability incubated for 72 hrs by CellTiter Glo assay. Format: functional, cell-based. As to conditions: HCT-116, 72 h. Summed up:
as §3

Data set [7] in a line: Cytotoxicty against CRC102 patient-derived tumor organoid assessed as reduction in cell viability incubated for 72 hrs by CellTiter Glo assay. Conditions: Homo sapiens, Colon cancer organoid. Format: functional, tissue-based. Summed up: as §1
Data set [8] in a line: Induction of mesenchymal-epithelial transition in human SW-620 M-phenotype tumor organoid assessed as downregulation of vimentin expression by fluorescence analysis. In kind it is functional, cell-based. Summed up: (§4)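 M-Phenotype organoids carry a dual reporter (VimPro-GFP, EcadPro-RFP). Dose-response over a 72 h treatment; vimentin promoter activity read as GFP fluorescence by 3D high-content imaging and normalised. Duplicate experiments.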

Data set [9] is described as follows: Induction of mesenchymal-epithelial transition in human HCT-116 M-phenotype tumor organoid assessed as downregulation of vimentin expression by fluorescence analysis. In kind it is functional, cell-based. Summed up: as §4
The subject of data set [10] is SW-620. The experiment in a line: Inhibition of cell stemness in human SW-620 M-phenotype cells assessed as reduction in colony formation. Format: functional, cell-based. Summed up:
(§5)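 M-Phenotype cells plated at 200 (SW620) or 75 (HCT116) cells/well and treated continuously. Medium and drug replenished every three days over 7–10 days of growth. Colonies imaged by high-content imaging and counted. Duplicate experiments with triplicate technical replicates.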

Data set [11] deals with HCT-116. Put plainly: Inhibition of cell stemness in human HCT-116 M-phenotype cells assessed as reduction in colony formation. Format: functional, cell-based. Summed up:
as §5

In data set [12] the test system is SW-620. Put plainly: Cytotoxicity against human SW-620 tumor organoid assessed as reduction in cell viability incubated for 72 hrs by CellTiter Glo assay. Format: functional, cell-based. Conditions: SW-620, 72 h.
The subject of data set [13] is SW-620. Put plainly: Antitumor activity against human SW-620 cells xenografted in athymic nude mouse assessed as decrease in tumor volume at 75 to 125 mg/kg, po measured after 20 to 28 days by caliper method. Format: functional, organism-based. Conditions: dose 75-125 mg/kg, time 20-28 day. Summed up: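 SW620 EMT dual-reporter M-Phenotype cells, 2 × 10^6 cells/100 μL in 1:1 Matrigel:RPMI 1640, injected subcutaneously into each flank of female athymic nude mice (8 weeks old). Randomised at day 5 to vehicle (10% DMSO, 90% PEG 400), 75 or 125 mg/kg. Oral gavage once daily, 5 days/week, for 28–31 days. Caliper tumour volume twice weekly by 4/3*[…]*(L/2)*(W/2)*(H/2).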

Data set [14] can be described thus: Toxicity in athymic nude mouse xenografted with human SW-620 cells assessed as change in body weight at 75 to 125 mg/kg, po measured after 28 days. As to conditions: in vivo, dose 75-125 mg/kg, time 28 day. In kind it is organism-based. Summed up: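 Female athymic nude mice (8 weeks old) bearing subcutaneous SW620 EMT dual-reporter M-Phenotype flank xenografts. Dosed by oral gavage at 75 or 125 mg/kg, or vehicle (10% DMSO, 90% PEG 400), once daily, 5 days/week, for 28–31 days. Body weight recorded twice weekly.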

Consider `Cc1cc(Nc2ccc(NC(=O)Cc3c[nH]c4ccccc34)cc2)nc(N2CCCC2)n1`, for which the IC50 was found to be 6.2 µM in data set [1]; 3.3 µM in [2]; 11 µM in [3]; 6.9 µM in data set [4]; 1.1 µM with SW-620 [5]; 1.4 µM in the data set with HCT-116 [6]. The IC50 in data set [7] stood at 9 µM; in data set [8], 1.5 µM; in data set [9] it was 1.9 µM; in the data set with SW-620 [10] it was 1.1 µM; with HCT-116 [11] it was 0.9 µM.
`Cc1cc(Nc2ccc(NC(=O)Cc3c[nH]c4cc(Cl)ccc34)cc2)nc(N2CCCC2)n1`: the IC50 was 3.4 µM in data set [1]; 12 µM in data set [2]; 1.4 µM with SW-620 [12]; 9.6 µM in data set [3]; 4.2 µM in [4]; 2 µM with SW-620 [5]. The IC50 in the data set with HCT-116 [6] was determined as 2.3 µM; in data set [7] it was 8.2 µM; in data set [8], 1.8 µM; in [9] it was 2.5 µM; in the data set on SW-620 [10], 0.5 µM; in the data set on HCT-116 [11] it was 0.4 µM.
`Cc1cc(Nc2ccc(NC(=O)Cc3c(C)[nH]c4ccccc34)cc2)nc(N2CCCC2)n1`: the IC50 in [1] was 4 µM; in data set [2], 16 µM; in the data set on SW-620 [12], 1.6 µM; in data set [3], 6.4 µM; in data set [4], 6.9 µM; in the data set on SW-620 [5], 2.3 µM. The IC50 in the data set with HCT-116 [6] came to 2.2 µM; in data set [7], 11 µM; in [8], 1.7 µM; in data set [9], 2.7 µM; with SW-620 [10], 1.6 µM; with HCT-116 [11], 0.9 µM.
`Cc1cc(Nc2ccc(NC(=O)Cc3cccc4ccccc34)cc2)nc(N2CCCC2)n1`: the concentration for half-maximal inhibition (IC50) in [1] came out at 3.1 µM; in data set [2] it was 2.9 µM; in [3], 2.2 µM; in data set [4] it was 5.5 µM; in the data set on HCT-116 [6], 2.3 µM; in data set [7], 5.3 µM. Moreover, the IC50 turned out to be 1.8 µM in data set [8], 2.6 µM in [9], 0.7 µM with SW-620 [10] and 0.5 µM in the data set on HCT-116 [11].
`Cc1cc(Nc2ccc(NC(=O)Cc3cc(Br)cs3)cc2)nc(N2CCCC2)n1`: the IC50 amounted to 4.2 µM in [1]; 3.3 µM in data set [2]; 2.6 µM with SW-620 [12]; 12 µM in [3]; 8.7 µM in data set [4]; 2.6 µM in the data set on SW-620 [5]. Besides, the IC50 in the data set on HCT-116 [6] amounted to 4.3 µM; in data set [7] it was 8.3 µM; in data set [8], 3.3 µM; in [9] it was 5 µM; in the data set with SW-620 [10] it was 1.6 µM; in the data set with HCT-116 [11] it was 0.8 µM. Further, in the data set on SW-620 [13], the result was Active. Besides, in data set [14], the Activity result was “Non-Toxic”.
Consider `Cc1cc(Nc2ccc(NC(=O)Cc3cccs3)cc2)nc(N2CCCC2)n1`, for which the IC50 in data set [1] was determined as 16 µM; in [2], 4 µM; in the data set on SW-620 [12], 4.6 µM; in [3] it was 43 µM; in data set [4], 38 µM; in the data set with SW-620 [5], 8.7 µM. Moreover, the IC50 with HCT-116 [6] stood at 9.4 µM; in data set [7], 21 µM; in [8] it was 10 µM; in data set [9], 13 µM; with HCT-116 [11] it was 3.2 µM.
Regarding `Cc1cc(Nc2ccc(NC(=O)Cc3cc(Cl)nc4ccccc34)cc2)nc(N2CCCC2)n1`, the IC50 in data set [1] stood at 3.1 µM; in [2] it was 12 µM; with SW-620 [12], 2.4 µM; in [3], 4.9 µM; in data set [4], 4.9 µM; in the data set with SW-620 [5], 1.3 µM. In addition, the half-maximal inhibitory concentration (IC50) was 2.2 µM in the data set with HCT-116 [6]; 3.5 µM in data set [7]; 1.3 µM in data set [8]; 2.6 µM in data set [9]; 0.3 µM in the data set on SW-620 [10]; 0.2 µM with HCT-116 [11].
